For the assay, the system named is Aorta. In words: Vasodilation activity in Wistar rat thoracic aorta assessed as reduction of norepinephrine hydrochloride-induced contracture after 2 hrs. The class given is functional, tissue-based. In short, it runs like this: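 Endothelium-denuded aortic preparations (functional endothelium removed, confirmed by <10% acetylcholine relaxation of pre-contracted aorta) equilibrated 2 h under 2 g resting tension. Contraction to norepinephrine hydrochloride (3 × 10^-7 to 3 × 10^-3 M) recorded isometrically before and after increasing test concentrations. DMSO stock 50 mg/ml; DMSO-only controls. IC50 = concentration giving 50% reduction of maximal norepinephrine contracture.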

As for `CCOC(=O)c1c(-c2ccc(F)cc2)cc(-c2ccccc2)nc1Nc1ccc(Cl)cc1`, the IC50 stood at 715 µM.

On to `CCOC(=O)c1c(-c2ccc(F)cc2)cc(-c2ccccc2)nc1Nc1ccc(OC)cc1`, for which the IC50 worked out at 254 µM.

Take `CCOC(=O)c1c(-c2ccc(C)cc2)cc(-c2ccccc2)nc1N`: the IC50 worked out at 327 µM.

With `CCOC(=O)c1c(-c2ccc(C)cc2)cc(-c2ccccc2)nc1Nc1ccc(OC)cc1`, the IC50 stood at 233 µM.

On to `CCOC(=O)c1c(-c2ccc(F)cc2)cc(-c2ccccc2)nc1N`, for which the IC50 was 335 µM.

As for `CCOC(=O)c1c(-c2ccc(F)cc2)cc(-c2ccccc2)nc1N1CCCCC1`, the IC50 is 346 µM.

Turning to `CCOC(=O)c1c(-c2ccc(C)cc2)cc(-c2ccccc2)nc1N1CCCCC1`, the IC50 came to 175 µM.

On to `CCOC(=O)c1c(-c2ccc(C)cc2)cc(-c2ccccc2)nc1N1CCOCC1`, for which the IC50 was determined as 340 µM.

On to `CCOC(=O)c1c(-c2ccc(C)cc2)cc(-c2ccccc2)nc1Nc1ccc(Cl)cc1`, for which the IC50 worked out at 266 µM.

`CCOC(=O)c1c(-c2ccc(F)cc2)cc(-c2ccccc2)nc1Nc1ccccc1`: the IC50 was determined as 367 µM.

In the case of `CCOC(=O)c1c(-c2ccc(C)cc2)cc(-c2ccccc2)nc1N1CCN(c2nc(-c3ccccc3)cc(-c3ccc(C)cc3)c2C(=O)OCC)CC1`, the IC50 worked out at 229 µM.

On to `CCOC(=O)c1c(-c2ccc(F)cc2)cc(-c2ccccc2)nc1N1CCOCC1`, for which the IC50 was 146 µM.
